ChEMBL document CHEMBL3244277, “Study of trans-cyclopropylbis (diketopiperazine) and chelating agents related to ICRF 159. Cytotoxicity, mutagenicity, and effects on scheduled and unscheduled DNA synthesis” (J Med Chem, 1977)

Columns and labels:
[1] = Cytotoxicity against chinese hamster V79-4 cells assessed as survival using 5 x 10^5 cells per plate at 10^-3 M after 24 hrs; type: cell-based, Cricetulus griseus; conditions: read-out: Survival
Summary of the method: (§1)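 Chinese hamster V-79A cells were seeded in 100-mm dishes, allowed to attach for 2 h, then exposed for 24 h to drug diluted from PBS stocks into Eagle's MEM with 15% fetal calf serum. Cells were rinsed twice in Hank's salt solution and grown drug-free for 7 days at 37 °C in 5% CO2. Colonies were stained with hematoxylin/eosin and counted; each value is the mean of eight plates.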

[2] = Cytotoxicity against chinese hamster V79-4 cells assessed as survival using 1 x 10^5 cells per plate at […] after 24 hrs; type: cell-based, Cricetulus griseus; conditions: read-out: Survival
V79-4 [3] = assay: Induction of unscheduled DNA synthesis in chinese hamster V79-4 cells assessed as DNA synthesis at 10^-4 to 10^-5 M measured at 0 to 5 hrs by [3H]thymidine uptake /autoradiography in presence of 2 x 10^-3 M hydroxyurea; conditions: Cricetulus griseus
V79-4 [4] = assay: Induction of unscheduled DNA synthesis in chinese hamster V79-4 cells assessed as DNA synthesis at 10^-3 to 10^-5 M measured at 8 hrs by [3H]thymidine uptake /autoradiography in presence of 2 x 10^-3 M hydroxyurea; conditions: Cricetulus griseus, v79-4, 8 h
V79-4 [5] = assay: Inhibition of scheduled DNA synthesis in chinese hamster V79-4 cells assessed as DNA synthesis at 10^-5 M measured at 10 hrs by [3H]thymidine uptake /autoradiography (reference value: 81.7 %); type: functional, Cricetulus griseus; design: scale not given: the % may be the effect or the level left
[6] = Cytotoxicity against chinese hamster V79-4 cells assessed as survival using 1 x 10^5 cells per plate at 10^-4 M after 24 hrs; type: cell-based, Cricetulus griseus; conditions: read-out: Survival; summary of the method: as §1
[7] = Cytotoxicity against chinese hamster V79-4 cells assessed as survival using 5 x 10^5 cells per plate at […] after 24 hrs; type: cell-based, Cricetulus griseus; conditions: read-out: Survival
V79-4 [8] = assay: Inhibition of scheduled DNA synthesis in chinese hamster V79-4 cells assessed as DNA synthesis at 10^-3 M measured at 10 hrs by [3H]thymidine uptake /autoradiography (reference value: 81.7 %); type: functional, Cricetulus griseus; design: scale not given: the % may be the effect or the level left
[9] = Cytotoxicity against chinese hamster V79-4 cells assessed as survival using 5 x 10^5 cells per plate at 10^-4 M after 24 hrs; type: cell-based, Cricetulus griseus; conditions: read-out: Survival; summary of the method: as §1
V79-4 [10] = assay: Induction of unscheduled DNA synthesis in chinese hamster V79-4 cells assessed as DNA synthesis at 10^-3 M measured at 8 hrs by [3H]thymidine uptake /autoradiography in presence of 2 x 10^-3 M hydroxyurea; conditions: Cricetulus griseus, v79-4, 8 h, 1000 µM
V79-4 [11] = assay: Inhibition of scheduled DNA synthesis in chinese hamster V79-4 cells assessed as DNA synthesis at 10^-4 M measured at 10 hrs by [3H]thymidine uptake /autoradiography (reference value: 81.7 %); type: functional, Cricetulus griseus; design: scale not given: the % may be the effect or the level left
V79-4 [12] = assay: Mutagenicity in chinese hamster V79-4 cells assessed as mutation frequency measured per 5 x 10^5 cells per plate at 10^-5 M after 24 hrs relative to control; type: toxicity, cell-based, Cricetulus griseus; conditions: v79-4, 24 h, 10 µM
Summary of the method: (§2)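 V-79A cells plated at 5×10⁵ or 1×10⁵ per dish in MEM + 5% FCS and allowed 2 h to attach. Exposed 24 h at 37 °C to 10⁻³–10⁻⁵ M drug or none, washed in PBS, then grown 12 days in MEM + 10% FCS with 10⁻³ M ouabain. Resistant colonies were counted after hematoxylin/eosin staining, averaging 20 plates, and expressed per 5×10⁵ cells.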

V79-4 [13] = assay: Inhibition of scheduled DNA synthesis in chinese hamster V79-4 cells assessed as DNA synthesis at 10^-3 M measured at 10 hrs by [3H]thymidine uptake /autoradiography (reference value: 83.3 %); type: functional, Cricetulus griseus; design: scale not given: the % may be the effect or the level left
V79-4 [14] = assay: Inhibition of scheduled DNA synthesis in chinese hamster V79-4 cells assessed as DNA synthesis at 10^-5 M measured at 10 hrs by [3H]thymidine uptake /autoradiography (reference value: 83.3 %); type: functional, Cricetulus griseus; design: scale not given: the % may be the effect or the level left
V79-4 [15] = assay: Mutagenicity in chinese hamster V79-4 cells assessed as mutation frequency measured per 1 x 10^5 cells per plate at 10^-4 M after 24 hrs relative to control; type: toxicity, cell-based, Cricetulus griseus; conditions: v79-4, 24 h, 100 µM
[16] = Cytotoxicity against chinese hamster V79-4 cells assessed as survival using 1 x 10^5 cells per plate at 10^-3 M after 24 hrs; type: cell-based, Cricetulus griseus; conditions: read-out: Survival; summary of the method: as §1
V79-4 [17] = assay: Mutagenicity in chinese hamster V79-4 cells assessed as mutation frequency measured per 5 x 10^5 cells per plate at 10^-4 M after 24 hrs relative to control; type: toxicity, cell-based, Cricetulus griseus; conditions: v79-4, 24 h, 100 µM; summary of the method: as §2
V79-4 [18] = assay: Inhibition of scheduled DNA synthesis in chinese hamster V79-4 cells assessed as DNA synthesis at 10^-4 M measured at 10 hrs by [3H]thymidine uptake /autoradiography (reference value: 83.3 %); type: functional, Cricetulus griseus; design: scale not given: the % may be the effect or the level left
V79-4 [19] = assay: Induction of unscheduled DNA synthesis in chinese hamster V79-4 cells assessed as DNA synthesis at 10^-3 to 10^-5 M measured at 0 to 8 hrs by [3H]thymidine uptake /autoradiography in presence of 2 x 10^-3 M hydroxyurea; conditions: Cricetulus griseus
V79-4 [20] = assay: Inhibition of scheduled DNA synthesis in chinese hamster V79-4 cells assessed as DNA synthesis at 10^-5 M measured at 10 hrs by [3H]thymidine uptake /autoradiography (reference value: 85.2 %); type: functional, Cricetulus griseus; design: scale not given: the % may be the effect or the level left
V79-4 [21] = assay: Inhibition of scheduled DNA synthesis in chinese hamster V79-4 cells assessed as DNA synthesis at 10^-4 M measured at 10 hrs by [3H]thymidine uptake /autoradiography (reference value: 85.2 %); type: functional, Cricetulus griseus; design: scale not given: the % may be the effect or the level left
V79-4 [22] = assay: Inhibition of scheduled DNA synthesis in chinese hamster V79-4 cells assessed as DNA synthesis at 10^-3 M measured at 10 hrs by [3H]thymidine uptake /autoradiography (reference value: 85.2 %); type: functional, Cricetulus griseus; design: scale not given: the % may be the effect or the level left

Structure (SMILES) | viability at 24 h, 1000 µM [1] [%] | viability at 24 h, 10 µM [2] [%] | Activity (V79-4 [3]) | viability at 24 h, 100 µM [6] [%] | viability at 24 h, 10 µM [7] [%] | viability at 24 h, 100 µM [9] [%] | Activity (V79-4 [10]) | viability at 24 h, 1000 µM [16] [%] | further results
CC(CN(CC(=O)O)CC(=O)O)N(CC(=O)O)CC(=O)O (centres undefined) | 1 | 94 | Non-toxic | 85 | 94 | 85 | Toxic | – | Activity (V79-4 [4]): Toxic; Activity (V79-4 [5]): 69.2%; Activity (V79-4 [8]): 61.1%; Activity (V79-4 [11]): 64.7%
O=C1CN([C@H]2C[C@@H]2N2CC(=O)NC(=O)C2)CC(=O)N1 (relative stereo) | 30 | 70 | Non-toxic | 50 | 70 | 50 | Toxic | 30 | Activity (V79-4 [12]): Non-toxic; Activity (V79-4 [13]): 76.3%; Activity (V79-4 [14]): 82.2%; Activity (V79-4 [15]): Non-toxic; Activity (V79-4 [17]): Non-toxic; Activity (V79-4 [18]): 78.3%
COC(=O)CN(CC(=O)OC)[C@@H]1C[C@H]1N(CC(=O)OC)CC(=O)OC (relative stereo) | 0.02 | 90 | – | 2 | 90 | 2 | – | 0.02 | –
O=C(O)CN(CC(=O)O)[C@@H]1C[C@H]1N(CC(=O)O)CC(=O)O (relative stereo) | 0.04 | 10 | – | – | 10 | 0.6 | – | – | Activity (V79-4 [19]): Toxic; Activity (V79-4 [20]): 83.8%; Activity (V79-4 [21]): 75.5%; Activity (V79-4 [22]): 7.3%
